Consider 25 compounds from ChEMBL document CHEMBL1221309, “Synthesis of novel tetrahydroisoquinoline bronchodilators” (Bioorg Med Chem Lett, 2010).

For data set [1], the species on record is Homo sapiens. Description: Bronchorelaxant activity in human small airways assessed as remaining contraction at 10 uM relative to LTD4. It counts as functional. A digest of the protocol:
(§1)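 Isolated human small airways (inner diameter <2.0 mm) were mounted in a previously described apparatus and contracted with LTD4. The test item was added, usually at 10 μM and also at 1 μM. %RC is the contraction remaining with the test item, expressed against the maximum LTD4-evoked contraction without it.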

Data set [2] is filed under the species Homo sapiens. Description: Bronchorelaxant activity in human small airways assessed as remaining contraction at 1 uM relative to LTD4. It counts as functional. A digest of the protocol: as §1
Data set [3] is filed under the species Homo sapiens. The experiment in a line: Bronchorelaxant activity in human small airways assessed as remaining contraction. Type of data set: functional. The method, boiled down:
as §1

The nature of data set [4]: Aqueous solubility of the compound. Type of data set: physicochemical.
The nature of data set [5]: Lipophilicity log D of the compound at pH 7.4. It counts as physicochemical. The conditions noted are these: buffer.
The species named for data set [6] is Homo sapiens. The experiment in a line: Bronchorelaxant activity in human small airways assessed as remaining contraction at 10 uM relative to acetylcholine. Type of data set: functional. A digest of the protocol: (§2)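 Isolated human small airways (inner diameter <2.0 mm) were contracted with acetylcholine, with histamine, or with a cocktail of LTD4, acetylcholine and histamine. Test item at 10 μM; relaxation of each induced contraction was recorded.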

The species named for data set [7] is Homo sapiens. Description: Bronchorelaxant activity in human small airways assessed as remaining contraction at 10 uM relative to histamine. Type of data set: functional. A digest of the protocol:
as §2

The species entered for data set [8] is Homo sapiens. Description: Bronchorelaxant activity in human small airways assessed as remaining contraction at 10 uM relative to acetylcholine and histamine combination. It counts as functional. The method, boiled down:
as §2

In brackets after ≈: the same amount, converted by molar mass.

For the compound `Cc1cc(C(F)(F)F)cnc1CCCC(=O)N1CCc2c(Cl)c(O)c(O)c(Cl)c2C1`, the values for the Activity in data set [1] and in data set [2] were 7% and 67%, respectively.
Turning to `O=C(CCCc1ncc(C(F)(F)F)cc1-c1ccccc1)N1CCc2c(Cl)c(O)c(O)c(Cl)c2C1`, the Activity in data set [1] came to 38%; in data set [2], 90%.
Taken in the same sequence, the figures for `COc1ccc(CCCC(=O)N2CCc3c(Cl)c(O)c(O)c(Cl)c3C2)nc1` were 31% and 96%.
Turning to `O=C(/C=C/c1ccc(C(F)(F)F)nc1)N1CCc2c(c3c(c4c2CCO4)OCC3)C1`, the Activity in data set [1] came out at 91%.
Consider `O=C(/C=C/c1ccc(F)cn1)N1CCc2c(Cl)c(O)c(O)c(Cl)c2C1`, for which, in data set [1], the Activity was determined as 24%.
Turning to `O=C(CCc1ccc(C(F)(F)F)nc1)N1CCc2c(Cl)c(O)c(O)c(Cl)c2C1`, the Activity in data set [1] was 29%.
Regarding `CS(=O)(=O)c1ccc(CCCC(=O)N2CCc3c(Cl)c(O)c(O)c(Cl)c3C2)nc1`, the figures for the Activity in data set [1] and in data set [2] were 72% and 99%, respectively.
Regarding `O=C(CCCc1ncc(C(F)(F)F)cc1C1CCCCC1)N1CCc2c(Cl)c(O)c(O)c(Cl)c2C1`, in data set [1], the Activity worked out at 77%.
Turning to `O=C(CCc1ccc(C(F)(F)F)nc1)N1CCc2c(F)c(O)c(O)c(F)c2C1`, the Activity in data set [1] worked out at 85%.
Turning to `N#Cc1ccc(CCCC(=O)N2CCc3c(Cl)c(O)c(O)c(Cl)c3C2)nc1`, the values for the Activity in data set [1] and in data set [2] were 34% and 86%, respectively.
For `O=C(/C=C/c1ccccc1)N1CCc2c(Cl)c(O)c(O)c(Cl)c2C1` the same measures were 41% and 83%.
Taken in the same sequence, the figures for `O=C(CCCc1ccc(C(F)(F)F)cn1)N1CCc2c(Cl)c(O)c(O)c(Cl)c2C1` were 19% and 72%.
Consider `C/C(=C\C(=O)N1CCc2c(Cl)c(O)c(O)c(Cl)c2C1)c1ccc(C(F)(F)F)nc1`, for which the Activity was 7% in data set [1]; 74% in data set [2]; 93% in data set [6]; 97% in data set [7]; 82% in data set [8]. Also, the ED50 in data set [3] was 2.27 µM. Also, the solubility in data set [4] is 18 µM (≈ 8.05 µg/mL). In data set [5], this compound yielded a pH-dependent lipophilicity (logD) of 3.5.
Consider `O=C(CCCc1ncc(C(F)(F)F)cc1Cl)N1CCc2c(Cl)c(O)c(O)c(Cl)c2C1`, for which the Activity in data set [1] was determined as 5%; in data set [2], 61%.
For `O=C(/C=C/c1cccnc1)N1CCc2c(Cl)c(O)c(O)c(Cl)c2C1` the same measures were 44% and 100%.
For `O=C(CCCc1ccc([N+](=O)[O-])cn1)N1CCc2c(Cl)c(O)c(O)c(Cl)c2C1` the same measures were 33% and 74%.
`O=C(/C=C/c1ccc(C(F)(F)F)nc1)N1CCc2c(Cl)c(O)c(O)c(Cl)c2C1`: the Activity came out at 6% in data set [1] and 87% in data set [2].
For `O=C(CCCc1ccc(Cl)cc1)N1CCc2c(Cl)c(O)c(O)c(Cl)c2C1` the same measures were 16% and 80%.
Taken in the same sequence, the figures for `Cc1nc(C(F)(F)F)ccc1/C=C/C(=O)N1CCc2c(Cl)c(O)c(O)c(Cl)c2C1` were 9% and 71%.
`Cc1c(O)c(O)c(C)c2c1CCN(C(=O)/C=C/c1ccc(C(F)(F)F)nc1)C2`: the Activity in data set [1] turned out to be 75%.
On to `Cc1nc(C(F)(F)F)ncc1/C=C/C(=O)N1CCc2c(Cl)c(O)c(O)c(Cl)c2C1`, for which the Activity in data set [1] worked out at 18%; in data set [2], 88%.
For `O=C(CCCc1ccc(Cl)cn1)N1CCc2c(Cl)c(O)c(O)c(Cl)c2C1` the same measures were 15% and 85%.
For `O=C(CCCc1ccc(F)cn1)N1CCc2c(Cl)c(O)c(O)c(Cl)c2C1` the same measures were 25% and 89%.
With `O=C(CCCc1ccc(C(F)(F)F)nc1)N1CCc2c(Cl)c(O)c(O)c(Cl)c2C1`, the Activity stood at 26% in data set [1] and 93% in data set [2].
As for `O=C(/C=C/c1ccc(O)cc1)N1CCc2c(Cl)c(O)c(O)c(Cl)c2C1`, the Activity in data set [1] was 32%.

As a reminder, the solubility is the dissolved amount per volume that the medium holds. Higher therefore signals a readily soluble substance. What is called logD is the decadic logarithm of the distribution of all forms, ionised or not, between an organic phase and buffer at a given pH.
